Measured values taken from article PMC12966599 (Journal of Pharmaceutical Analysis, 2025).
Changes are numbered by the printed parent chain. “Also recorded” adds a separate entry of the source. One block for each molecule: values may come before it.

Key:
SHP2 = settings: read-out: IC50 against SHP2; previous study; ref 22 (Liu et al.); cited from earlier work
NCI-H1975 cells [1] = assay: Cell proliferation assay; assay type: cell-based; settings: CCK-8, day 3
How it was run: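 About 1.5 × 10^3 H1975 cells per well, in RPMI-1640 with 10% FBS, were treated with compound at 0–50 μM. On day 3 CCK-8 reagent was added and optical density read. Untreated wells served for background correction.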

[2] = system: SHP2 knockdown H1975 cells; assay: Cell proliferation in SHP2 knockdown cells; assay type: cell-based; settings: SHP2 siRNA treated H1975 cells versus H1975
SHP2-FL = target: T1, SHP2-FL (Homo sapiens, UniProt Q06124); assay: SHP2-FL inhibition assay; assay type: biochemical
T1 sequence (Q06124 1-525): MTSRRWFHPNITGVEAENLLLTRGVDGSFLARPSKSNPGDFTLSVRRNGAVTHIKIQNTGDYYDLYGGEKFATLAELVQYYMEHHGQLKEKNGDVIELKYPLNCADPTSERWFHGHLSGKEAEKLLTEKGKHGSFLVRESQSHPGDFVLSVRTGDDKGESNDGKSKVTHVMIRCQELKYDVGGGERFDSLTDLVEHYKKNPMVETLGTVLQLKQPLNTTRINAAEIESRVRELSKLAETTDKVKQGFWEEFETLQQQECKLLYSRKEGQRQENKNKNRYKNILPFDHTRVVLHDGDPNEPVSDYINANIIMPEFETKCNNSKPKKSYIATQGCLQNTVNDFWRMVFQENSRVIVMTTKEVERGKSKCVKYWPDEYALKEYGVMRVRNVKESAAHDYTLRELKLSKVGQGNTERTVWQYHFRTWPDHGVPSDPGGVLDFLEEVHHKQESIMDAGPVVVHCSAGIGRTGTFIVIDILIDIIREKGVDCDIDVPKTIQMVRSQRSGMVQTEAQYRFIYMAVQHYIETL

SHP2^D61V = target: T2, SHP2^D61V (Homo sapiens, UniProt Q06124, D61V); assay: Inhibition of oncogenic mutant SHP2^D61V; assay type: biochemical
T2 sequence (Q06124 1-525 D61V): T1 sequence (Q06124 1-525) with D61V

SHP2-PTP^Q510A = target: T3, SHP2-PTP^Q510A (Homo sapiens, UniProt Q06124, Q510A); assay: BLI assay, SHP2-PTP^Q510A; assay type: binding
T3 sequence (Q06124 237-529 Q510A): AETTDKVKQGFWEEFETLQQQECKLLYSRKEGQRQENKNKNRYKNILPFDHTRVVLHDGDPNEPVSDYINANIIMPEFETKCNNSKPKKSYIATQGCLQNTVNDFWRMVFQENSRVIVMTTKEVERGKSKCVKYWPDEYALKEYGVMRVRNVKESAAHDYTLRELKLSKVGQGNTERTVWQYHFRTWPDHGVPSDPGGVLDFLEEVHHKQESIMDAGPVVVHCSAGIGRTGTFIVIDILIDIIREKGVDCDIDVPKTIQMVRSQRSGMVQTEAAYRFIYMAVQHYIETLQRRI

H1975 xenograft = assay: NCI-H1975 xenograft model; assay type: in vivo, BALB/c nude mice
How it was run: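 Female BALB/c nude mice, five weeks old, received a subcutaneous H1975 suspension (5 × 10^6/mL) in the right flank. At a mean tumor volume of 50–100 mm3 they were randomised into three groups. Compound in 0.5% CMC-Na was given intragastrically at 20 mg/kg/day; controls received vehicle. Body weight and tumor volume were recorded every two days. Tumor sections were stained for Ki-67, and tumor lysates were immunoblotted for p-ERK. Data are mean ± SD with two-sided t-test.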

LMWPTP (ACP1) = target: T4, LMWPTP (ACP1) (Homo sapiens, UniProt P24666); assay: Phosphatase selectivity, LMWPTP; assay type: biochemical
T4 sequence (P24666 1-158): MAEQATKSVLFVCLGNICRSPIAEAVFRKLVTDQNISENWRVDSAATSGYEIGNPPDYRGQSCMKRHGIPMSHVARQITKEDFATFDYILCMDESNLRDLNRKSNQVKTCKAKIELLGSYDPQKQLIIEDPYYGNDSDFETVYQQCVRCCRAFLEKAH

p-ERK in H1975 cells = assay: ERK phosphorylation in cells; assay type: cell-based; settings: 10 μM
How it was run: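 H1975 cells, grown in RPMI-1640 with 10% FBS, were exposed to 10 μM compound and lysed in RIPA buffer with phosphatase and protease inhibitors. Proteins were separated and transferred. Blots were probed overnight at 4 °C with antibodies to p-ERK1/2, total ERK and β-actin diluted in 5% BSA, then developed by enhanced chemiluminescence.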

PTPN6 (SHP1) = PTPN6 (SHP1) (Homo sapiens, UniProt P29350); assay: Phosphatase selectivity, PTPN6; assay type: biochemical
Sequence of PTPN6 (SHP1) (P29350 1-597 isoform P29350-3): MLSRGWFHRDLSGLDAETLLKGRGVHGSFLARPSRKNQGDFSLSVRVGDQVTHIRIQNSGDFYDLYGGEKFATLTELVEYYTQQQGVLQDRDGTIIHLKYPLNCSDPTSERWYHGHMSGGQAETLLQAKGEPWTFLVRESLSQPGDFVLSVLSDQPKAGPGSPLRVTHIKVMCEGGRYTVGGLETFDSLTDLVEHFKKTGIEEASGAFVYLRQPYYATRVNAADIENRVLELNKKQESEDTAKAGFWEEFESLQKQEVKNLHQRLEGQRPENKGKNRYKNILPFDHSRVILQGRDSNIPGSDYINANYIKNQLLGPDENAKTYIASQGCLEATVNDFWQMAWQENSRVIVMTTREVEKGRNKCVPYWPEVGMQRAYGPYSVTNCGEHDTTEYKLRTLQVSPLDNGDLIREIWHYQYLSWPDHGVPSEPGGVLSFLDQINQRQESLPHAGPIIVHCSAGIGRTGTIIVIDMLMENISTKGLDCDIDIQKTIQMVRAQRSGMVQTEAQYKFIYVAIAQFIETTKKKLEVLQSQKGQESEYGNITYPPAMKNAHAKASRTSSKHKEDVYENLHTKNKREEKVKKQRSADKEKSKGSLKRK

NCI-H1975 cells [3] = assay: Colony formation assay; assay type: cell-based; settings: measured 10 days after compound treatment
How it was run: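 About 10^3 H1975 cells per well in RPMI-1640 with 10% FBS were allowed to adhere overnight and treated the next day. Medium and compound were renewed every 3–4 days. When untreated wells reached confluence, colonies were fixed with formaldehyde, stained with 0.2% crystal violet and scanned.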

PTPN1 (PTP1B) = target: T5, PTPN1 (PTP1B) (Homo sapiens, UniProt P18031); assay: Phosphatase selectivity, PTPN1; assay type: biochemical
T5 sequence (P18031 1-321): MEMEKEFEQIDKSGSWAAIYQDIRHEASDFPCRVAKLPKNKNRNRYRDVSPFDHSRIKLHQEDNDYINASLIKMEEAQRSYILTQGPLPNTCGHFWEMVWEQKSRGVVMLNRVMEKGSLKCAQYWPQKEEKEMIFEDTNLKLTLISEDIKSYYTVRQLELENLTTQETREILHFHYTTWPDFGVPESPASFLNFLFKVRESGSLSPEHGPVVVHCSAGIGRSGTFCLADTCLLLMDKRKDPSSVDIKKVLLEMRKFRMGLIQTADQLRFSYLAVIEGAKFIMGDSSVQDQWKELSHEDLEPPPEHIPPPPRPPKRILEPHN

PTPRA (RPTPα) = PTPRA (RPTPα) (Homo sapiens, UniProt P18433); assay: Phosphatase selectivity, PTPRA; assay type: biochemical
Sequence of PTPRA (RPTPα) (P18433 183-802): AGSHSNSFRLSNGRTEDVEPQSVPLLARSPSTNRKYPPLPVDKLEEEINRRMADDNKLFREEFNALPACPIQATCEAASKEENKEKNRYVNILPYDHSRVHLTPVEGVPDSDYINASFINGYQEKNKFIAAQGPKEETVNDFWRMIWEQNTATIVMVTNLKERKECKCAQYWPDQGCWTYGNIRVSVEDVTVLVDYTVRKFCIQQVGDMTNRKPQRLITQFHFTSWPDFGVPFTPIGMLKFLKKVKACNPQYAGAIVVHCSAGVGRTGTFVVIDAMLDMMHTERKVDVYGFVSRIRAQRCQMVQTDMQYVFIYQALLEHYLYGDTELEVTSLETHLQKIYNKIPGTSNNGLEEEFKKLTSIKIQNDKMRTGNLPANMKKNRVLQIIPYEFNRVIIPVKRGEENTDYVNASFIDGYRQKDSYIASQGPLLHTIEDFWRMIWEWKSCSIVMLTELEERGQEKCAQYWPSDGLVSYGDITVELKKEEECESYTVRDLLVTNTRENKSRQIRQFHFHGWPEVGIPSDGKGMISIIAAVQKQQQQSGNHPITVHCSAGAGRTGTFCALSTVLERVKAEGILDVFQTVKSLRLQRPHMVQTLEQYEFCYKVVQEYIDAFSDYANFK

SHP2-PTP^R465A = target: T6, SHP2-PTP^R465A (Homo sapiens, UniProt Q06124, R465A); assay: BLI assay, SHP2-PTP^R465A; assay type: binding
T6 sequence (Q06124 237-529 R465A): T3 sequence (Q06124 237-529 Q510A) with R229A, A274Q

SHP2-PTP = target: T7, SHP2-PTP (Homo sapiens, UniProt Q06124); assay: SHP2-PTP inhibition assay; assay type: biochemical; settings: for IC50: IC50 (SHP2-PTP), DiFMUP substrate
T7 sequence (Q06124 237-529): T3 sequence (Q06124 237-529 Q510A) with A274Q

SHP2^E76K = target: T8, SHP2^E76K (Homo sapiens, UniProt Q06124, E76K); assay: Inhibition of oncogenic mutant SHP2^E76K; assay type: biochemical
T8 sequence (Q06124 1-525 E76K): T1 sequence (Q06124 1-525) with E76K

PTPN12 (PTP-PEST) = target: T9, PTPN12 (PTP-PEST) (Homo sapiens, UniProt Q05209); assay: Phosphatase selectivity, PTPN12; assay type: biochemical
T9 sequence (Q05209 1-305): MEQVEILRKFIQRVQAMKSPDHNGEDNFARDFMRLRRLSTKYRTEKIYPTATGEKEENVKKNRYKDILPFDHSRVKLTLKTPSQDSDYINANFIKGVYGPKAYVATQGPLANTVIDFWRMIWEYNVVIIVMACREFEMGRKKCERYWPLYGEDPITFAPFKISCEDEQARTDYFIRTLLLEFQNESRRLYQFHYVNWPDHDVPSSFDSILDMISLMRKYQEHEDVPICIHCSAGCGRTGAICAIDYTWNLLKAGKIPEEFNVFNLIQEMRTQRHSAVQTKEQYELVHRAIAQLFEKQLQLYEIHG

SHP2^T253M = target: T10, SHP2^T253M (Homo sapiens, UniProt Q06124, T253M); assay: Inhibition of tunnel-site mutant SHP2^T253M; assay type: biochemical
T10 sequence (Q06124 1-525 T253M): T1 sequence (Q06124 1-525) with T253M

[4] = 20 mg/kg/day oral, versus vehicle

Compound: C[C@H]1COC2=C1C(=O)C(=O)c1c2ccc2c1CCCC2(C)C [Cryptotanshinone]
IC50 (SHP2): 22.5 µM

SHP2-FL inhibitory activity (in words) (SHP2-FL): comparable inhibitory activity
IC50 (SHP2^D61V): 1.34 ± 0.36 µM
IC50 (LMWPTP (ACP1)): > 100 µM
IC50 (PTPN6 (SHP1)): 2.5 ± 0.3 µM
IC50 (PTPN1 (PTP1B)): 9.3 ± 0.94 µM
IC50 (PTPRA (RPTPα)): 50.4 ± 5.3 µM
fold higher inhibitory potency against SHP2 than cryptotanshinone (SHP2-PTP; DiFMUP screening, versus cryptotanshinone): 4.7 fold
IC50 (SHP2-PTP): 1.06 ± 0.21 µM
fold lower SHP2-PTP IC50 than tanshinone IIA (SHP2-PTP; versus tanshinone IIA): 13 fold
IC50 (SHP2^E76K): 1.61 ± 0.26 µM
IC50 (PTPN12 (PTP-PEST)): 32.1 ± 3.8 µM
Compound: Cc1cccc2c3c(ccc12)C1=C(C(=O)C3=O)[C@@H](C)CO1 [DHT, dihydrotanshinone I]
proliferation of NCI-H1975 cells (NCI-H1975 cells [1]): significant suppression
sensitivity of SHP2-depleted H1975 cells (anti-proliferation) [2]: significantly lower sensitivity
direct interaction with SHP2-PTP^Q510A (BLI) (SHP2-PTP^Q510A): significantly abolished the direct interaction
body weight change (H1975 xenograft; 20 mg/kg/day oral, full treatment course): No body weight loss
Ki-67 staining in tumor tissue (H1975 xenograft; [4]): reduced Ki-67 staining positive areas
MAPK phosphorylation in tumor tissue (H1975 xenograft; [4]): marked decrease
tumor growth in NCI-H1975 xenograft (H1975 xenograft; oral gavage 20 mg/kg daily, 20-day treatment, versus vehicle, 20 mg/kg): significant tumor growth suppression; also recorded: modest anti-tumor effect
ERK phosphorylation (Western blot) (p-ERK in H1975 cells): significant decrease
colony formation of NCI-H1975 cells (NCI-H1975 cells [3]): significant suppression
direct interaction with SHP2-PTP^R465A (BLI) (SHP2-PTP^R465A): significantly abolished the direct interaction

effect of SHP2^T253M mutation on efficacy (in words) (SHP2^T253M): eliminated the efficacy
Compound: C[C@@H]1OCC2(CCN(c3cnc(Sc4ccnc(N)c4Cl)c(N)n3)CC2)[C@@H]1N [TNO155]

IC50 (SHP2-PTP): 3.3 ± 1.2 µM
Compound: Cc1coc2c1C(=O)C(=O)c1c-2ccc2c(C)cccc12 [Tanshinone I]
